The record followed here is ChEMBL document CHEMBL2150943, “SAR and LC/MS studies of β-lactamic inhibitors of human fatty acid amide hydrolase (hFAAH): evidence of a nonhydrolytic process” (J Med Chem, 2011).

Data set [1] has as its target T1, Fatty-acid amide hydrolase 1 (Homo sapiens, UniProt O00519).
T1 sequence (O00519 whole entry): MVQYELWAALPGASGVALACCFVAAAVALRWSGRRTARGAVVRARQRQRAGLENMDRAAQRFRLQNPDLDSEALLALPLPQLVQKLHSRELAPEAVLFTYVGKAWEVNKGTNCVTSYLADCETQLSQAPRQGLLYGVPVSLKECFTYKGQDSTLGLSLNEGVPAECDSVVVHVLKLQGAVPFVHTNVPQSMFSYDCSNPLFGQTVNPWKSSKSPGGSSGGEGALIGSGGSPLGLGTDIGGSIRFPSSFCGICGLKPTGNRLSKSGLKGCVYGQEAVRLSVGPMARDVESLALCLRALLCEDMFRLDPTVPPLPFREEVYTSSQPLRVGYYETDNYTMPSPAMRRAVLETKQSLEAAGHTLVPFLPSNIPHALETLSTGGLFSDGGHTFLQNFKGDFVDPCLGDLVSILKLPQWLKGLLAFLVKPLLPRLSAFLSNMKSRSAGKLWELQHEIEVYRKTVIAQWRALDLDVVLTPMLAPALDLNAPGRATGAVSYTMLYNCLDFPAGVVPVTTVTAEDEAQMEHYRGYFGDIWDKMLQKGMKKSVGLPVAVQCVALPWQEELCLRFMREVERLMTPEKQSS
Kind of data set: Reversible inhibition of human recombinant FAAH assessed as hydrolysis of [3H]-AEA after 10 mins by liquid scintillation counting. An outline of the steps:
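In-house recombinant human FAAH (6 μg) in 10 mM Tris-HCl, 1 mM EDTA, 0.1% (w/v) BSA, pH 7.4. Compound in DMSO, or DMSO alone, with [3H]-AEA (2 μM final, 50,000 dpm) for 10 min at 37 °C. Stopped on ice with chloroform/methanol (1:1). Aqueous phase counted for [3H]-ethanolamine; buffer-only blank subtracted. IC50 from three independent experiments in duplicate.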

In data set [2] the target is T1, Fatty-acid amide hydrolase 1. Kind of data set: Irreversible inhibition of human recombinant FAAH assessed as hydrolysis of [3H]-AEA after 10 mins by liquid scintillation counting.
Data set [3] addresses T2, Fatty-acid amide hydrolase 1 (Homo sapiens) (UniProt O00519).
T2 sequence (whole entry): T1 sequence (O00519 whole entry)
Kind of data set: Activity of human recombinant FAAH assessed as compound hydrolysis at 10^-5 M after 90 mins by HPLC/MS analysis in presence of PF-750. The method in brief:
(§1)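 Recombinant human FAAH (90 μg/tube), made in-house, incubated with compound in TE buffer (10 mM Tris-HCl, 1 mM EDTA, 0.1% w/v BSA, pH 7.4) at 37 °C for 90 min, with or without preincubation with FAAH inhibitor at 5.10^-5 M. Proteins precipitated by centrifugation and supernatant concentrated. Parent [M+H]+ quantified by HPLC/MS as AUC ratio to internal standard, normalized to boiled-enzyme blank. Three independent experiments in duplicate.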

The target in data set [4] is T2, Fatty-acid amide hydrolase 1 (Homo sapiens). Kind of data set: Activity of human recombinant FAAH assessed as compound hydrolysis at 10^-5 M after 90 mins by HPLC/MS analysis. An outline of the steps:
as §1

Data set [5] in a line: Metabolic stability of the compound in mouse liver homogenate assessed as compound hydrolysis at 10^-5 M after 90 mins by HPLC/MS analysis. The note with it: read-out: Drug metabolism. It is filed as ADME, tissue-based. The method in brief: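 Mouse liver homogenised in Tris buffer pH 7.4 and spun at 800g for 15 min; supernatant used (22.5 μg/tube). Compound incubated in TE buffer (10 mM Tris-HCl, 1 mM EDTA, 0.1% BSA, pH 7.4) for 90 min at 37 °C. Proteins removed and supernatant concentrated. HPLC/MS followed the parent [M+H]+ AUC against an internal standard, normalised to boiled homogenate. Mean ± SEM, 3 experiments in duplicate.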

The target of data set [6] is T3, Fatty-acid amide hydrolase 1 (Mus musculus) (UniProt O08914).
T3 sequence (whole entry): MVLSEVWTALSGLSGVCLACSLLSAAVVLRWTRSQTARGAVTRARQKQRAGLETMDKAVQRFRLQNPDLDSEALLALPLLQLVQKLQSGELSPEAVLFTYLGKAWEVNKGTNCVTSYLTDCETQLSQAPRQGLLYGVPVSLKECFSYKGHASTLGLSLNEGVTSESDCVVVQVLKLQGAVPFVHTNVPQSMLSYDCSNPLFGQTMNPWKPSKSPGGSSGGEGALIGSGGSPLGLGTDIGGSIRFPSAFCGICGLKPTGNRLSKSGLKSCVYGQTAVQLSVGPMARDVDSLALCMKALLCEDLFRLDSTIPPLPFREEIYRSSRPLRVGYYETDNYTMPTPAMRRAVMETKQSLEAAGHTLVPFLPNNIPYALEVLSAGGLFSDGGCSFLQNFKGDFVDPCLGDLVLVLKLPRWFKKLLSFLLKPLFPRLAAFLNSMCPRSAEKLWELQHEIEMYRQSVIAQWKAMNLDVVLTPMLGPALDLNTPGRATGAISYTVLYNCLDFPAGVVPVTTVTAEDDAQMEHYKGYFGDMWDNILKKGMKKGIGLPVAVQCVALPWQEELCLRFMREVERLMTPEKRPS
Kind of data set: Activity of mouse liver homogenate FAAH assessed as compound hydrolysis at 10^-5 M after 90 mins by HPLC/MS analysis in presence of PF-750. It is filed as tissue-based. The method in brief: (§2)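 Mouse liver homogenate (800g supernatant from Tris pH 7.4; 22.5 μg/tube) incubated with compound in TE buffer (10 mM Tris-HCl, 1 mM EDTA, 0.1% BSA, pH 7.4), 37 °C, 90 min, with or without preincubation with FAAH inhibitor (5.10^-5 M). Parent and ring-opened product measured by HPLC/MS as AUC ratio to internal standard, normalized to heat-inactivated homogenate. Three independent experiments in duplicate.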

Data set [7] addresses T3, Fatty-acid amide hydrolase 1 (Mus musculus). Kind of data set: Activity of mouse liver homogenate FAAH assessed as compound hydrolysis at 10^-5 M after 90 mins by HPLC/MS analysis in presence of URB-597. The class given is tissue-based. The method in brief:
as §2

The target in data set [8] is T2, Fatty-acid amide hydrolase 1 (Homo sapiens). Kind of data set: Activity of human recombinant FAAH assessed as compound hydrolysis at 10^-5 M after 90 mins by HPLC/MS analysis in presence of URB-597. The method in brief:
as §1

Data set [9] addresses T3, Fatty-acid amide hydrolase 1 (Mus musculus). Kind of data set: Activity of mouse liver homogenate FAAH assessed as compound hydrolysis at 10^-5 M after 90 mins by HPLC/MS analysis. It is filed as tissue-based. An outline of the steps: as §2

“And” between values parts separate entries of the source, which are not always exact repeats. Equal values may be shown once. The source made the active and inactive calls. The rule behind the calls is not given here.

With `C=CCCC(=O)N1CC([C@@H](C)OCCCCc2ccccc2)C1`, the IC50 in [1] (read-out: IC50) was 2900 nM; in data set [1] (read-out: pIC50 (converted)), 2880 nM.
For `C=CCCCN1C[C@@H]([C@@H](C)OC(=O)CCCc2ccccc2)C1=O`, in that order: 82800 nM and 83200 nM.
Take `C=CCCC(=O)N1C[C@@H]([C@@H](C)OCCCCc2ccccc2)C1=O`: in [2], the IC50 is 8 nM and 8.13 nM. Also, the result in data set [3], in data set [4], in [7] and in data set [8] was inactive. The metabolised at 1.5 h, 10 µM in [5] was > 80%. In data set [6], the result was Active.
Regarding `C=CCCC(=O)N1C[C@@H]([C@@H](C)OC(=O)CCCc2ccccc2)C1=O`, the pIC50 in data set [1] is given as 8.27. Also, the metabolised at 1.5 h, 10 µM in [5] was > 80%.
Consider `CCCCC/C=C\C/C=C\C/C=C\C/C=C\CCCC(=O)NCCO`, for which the outcome in [3], in [6], in data set [7] and in data set [8] was inactive. Also, the outcome in data set [4] and in data set [9] was Active.

A word on the pIC50: it is −log10 of the IC50, conventionally taken in molar units.
